# Hits are enriched below; roughly 0.72% of the tested compounds scored in any of these assays.
# mIAP activ – mouse IAP activation | muIAP, CDP-Star luminescence, 30 min; stronger effect = higher value; 1 = vehicle-only enzyme signal, 0 = enzyme-free wells | activation factor at 10 µM | actives 0.24% (n = 330,000) | AID 2805;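 active means activation factor of at least 2 at 20 µM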
#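 Assay system: mouse IAP enzyme; reagent: chemiluminescent substrate CDP-Star; dosing: test compounds delivered from DMSO solution; schedule: 30 min at room temperature; measured by: luminescence from enzymatic CDP-Star hydrolysis; controls: DMSO-only wells and no-enzyme negative control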
# bIAP inh – intestinal alkaline phosphatase (bovine) inhibition; purified bovine IAP, CDP-star luminescence, 30 min; inhibition, % at 20 µM; 190,000 tested, under 10 active;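 active means over 50% inhibition of intestinal alkaline phosphatase at 20 µM in the single-dose screen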
#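 System: purified bovine intestinal alkaline phosphatase (IAP) enzyme; Input: IAP diluted 1/65,000,000 in the well; Measured by: CDP-star luminescence signal; Compound dosing: 20 µM single dose; Incubation: 30 min reaction at room temperature.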
# hIAP inh – human IAP inhibition; P09923; purified IAP, CDP-Star luminescence, 30 min; inhibition, % at 10 µM; actives 0.12% (n = 330,000); AID 2544;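 active means inhibition reaching a set limit with compound at 10 µM in the primary screen, cut at about 35% in these data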;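 further: plate controls were DMSO wells with enzyme for no effect and no-enzyme buffer wells for full effect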
# Target sequence (P09923 whole entry, looked up): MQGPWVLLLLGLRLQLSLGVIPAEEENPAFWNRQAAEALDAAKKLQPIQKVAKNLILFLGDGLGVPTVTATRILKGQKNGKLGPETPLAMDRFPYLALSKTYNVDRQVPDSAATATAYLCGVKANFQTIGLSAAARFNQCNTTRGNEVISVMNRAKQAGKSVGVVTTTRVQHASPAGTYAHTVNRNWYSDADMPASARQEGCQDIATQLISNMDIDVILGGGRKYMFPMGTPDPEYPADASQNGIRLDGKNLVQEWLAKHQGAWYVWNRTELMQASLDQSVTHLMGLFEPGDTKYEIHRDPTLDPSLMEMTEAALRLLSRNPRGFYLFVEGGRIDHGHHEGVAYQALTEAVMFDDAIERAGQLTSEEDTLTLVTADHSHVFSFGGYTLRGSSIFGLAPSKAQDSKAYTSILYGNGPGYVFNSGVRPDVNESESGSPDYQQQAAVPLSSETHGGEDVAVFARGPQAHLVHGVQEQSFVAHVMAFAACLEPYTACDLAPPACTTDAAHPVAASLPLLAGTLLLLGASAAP
# mIAP block – blocks mouse intestinal alkaline phosphatase; purified mouse IAP, CDP-Star luminescence, 30 min; inhibition, % at 10 µM; actives 0.2% (n = 330,000); AID 2806;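 active means inhibition of at least 40% at 10 µM in the primary screen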;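 further: plate controls were DMSO with enzyme for no effect and no enzyme wells for full effect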
# bIAP act – increases bovine intestinal alkaline phosphatase activity; purified bovine IAP, CDP-star luminescence, 30 min; stronger effect = higher value; fold of DMSO-control signal, blank-subtracted; activation factor at 20 µM; actives 0.17% (n = 200,000);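 active means activation factor of 2 or more at 20 µM, a signal rise over negative controls twice the positive control's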
# hIAP act – human IAP activation; purified human IAP, CDP-Star luminescence, 30 min; stronger effect = higher value; 1 = vehicle-only enzyme, 0 = enzyme-free background; actives 0.16% (n = 330,000); activation factor at 10 µM; P09923;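 active means activation factor of the enzyme at least 2-fold when tested at 20 µM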
# mIAP inh conf – mouse IAP inhibition confirmation; shares compounds with mIAP block; purified mouse IAP, CDP-Star luminescence, 30 min; inhibition, % at 10 µM; actives 4.7% (n = 11,000); AID 434971;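 active means inhibition of at least 40% at 10 µM in either of the two replicates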;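 further: plate controls were DMSO wells with enzyme for no effect and buffer wells lacking enzyme for full effect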
# Numbers without * were called inactive; i = inactive; . = no result given; ! = not confirmed by another sample.
SMILES,mIAP activ,bIAP inh,hIAP inh,mIAP block,bIAP act,hIAP act,mIAP inh conf
CC(=O)NN1C(=O)/C(=C\c2ccccc2)SC1=S,1.03,3.6,6.7,-2.9,1,0.933,.
Cc1c(NS(=O)(=O)c2cc(C(=O)NC(C)c3ccccc3)ccc2Cl)c(=O)n(-c2ccccc2)n1C (stereo unspecified),0.951,.,-18.6,4.9,.,1.19,.
CCCCN(C(=O)c1ccc(NC2CC2)c([N+](=O)[O-])c1)c1c(N)n(CC(C)C)c(=O)[nH]c1=O,0.951,.,-1.7,4.9,.,1.02,.
CCOC(=O)C(C)Sc1nc2c(c(=O)[nH]c(=O)n2C)n1C/C=C(/C)Cl (stereo unspecified),0.324,-9.7,12.9,67.6*,1.1,0.871,70.7*
Cn1cc(CN2CCC(n3nccc3NC(=O)CCc3ccccc3)CC2)cn1,1.04,.,-13.1,-4.1,.,1.13,.
COc1cc2c(ccc3cc(OC)c(OC)c(O)c32)cc1O,0.495,.,5.8,50.5*,.,0.942,58.2*
O=C(CCCN1C(=O)/C(=C\c2ccco2)SC1=S)Nc1ccc(O)cc1C(=O)O,0.319,.,21.3,68.1*,.,0.787,74.9*
O=C(Nc1ccc(Cl)c(C(F)(F)F)c1)NC1CC2CCCC(C1)N2Cc1ccccc1 (stereo unspecified),8.9*,-130.3,-92.0,i,2.3*,1.92,i
CC(CC(=O)NCCc1ccc(F)cc1)c1ccccc1 (stereo unspecified),1.08,.,31.5,-7.9,.,0.685,.
CC(=O)Oc1cc(C(=O)OCC(=O)N2CCc3ccccc3C2)cc(OC(C)=O)c1OC(C)=O,0.545,.,-27.4,45.5*,.,1.27,51.2*
O=c1cc(-c2ccc(O)cc2)oc2c(O)c(O)c(O)c(O)c12,0.338,.,2.8,66.2*,.,0.972,66.7*
N#CCCN(C(=O)COC(=O)CCc1c[nH]c2ccccc12)c1ccc(F)cc1,0.977,.,-7.4,2.3,.,1.07,.
Cc1ccc(S(=O)(=O)NCc2cccnc2)cc1C(=O)NC1CCCCC1,1.01,.,-8.3,-1.5,.,1.08,.
O=C1NC(=Nc2ccc(O)cc2)S/C1=C/c1ccco1,0.431,4.3,6.1,56.9*,1,0.939,77.0*
Brc1ccc(C2Nc3cccc4cccc(c34)N2)o1,0.564,19.8,12.9,43.6*,0.8,0.871,52.8*
CC(=O)c1cccc(CN2CCC(n3nccc3NC(=O)CCCc3ccccc3)CC2)c1,1.1,.,-23.4,-10.3,.,1.23,.
COc1cc(/C=N/N2C(=O)CSC2=S)ccc1O,0.475,26.1,-2.9,52.5*,0.7,1.03,65.0*
Cc1nnc(NC(=O)c2ccc(S(=O)(=O)N3CCOCC3)cc2)s1,1.09,.,-3.2,-9.1,.,1.03,.
COC(=O)c1ccc(C(=O)NC2CCSc3ccccc32)cc1 (stereo unspecified),0.922,.,3.3,7.8,.,0.967,.
O=C(Nc1ccc(Cl)cc1Cl)NC1CCN(S(=O)(=O)c2ccc(F)cc2)CC1,5.43*,.,-68.2,-442.6,.,1.68,-116.3
Cc1cccc(C2=NN(c3ccccc3)[C@H](CO)[C@H]2c2ccccc2)c1,2.2*,.,.,-120.4,.,.,-107.2
Cc1ccc2[nH]c(=O)c(C(c3nnnn3C3CCCC3)N3CCCc4ccccc43)cc2c1 (stereo unspecified),0.433,4.3,12.0,56.7*,1,0.88,59.9*
C#CCOCCOCCOCCNc1nc(N2CCN(C(=O)CCCCCCCCCCNC(=O)[C@H](CO)n3cc(CCCSC)nn3)CC2)nc(N2CCN(C(=O)CCCCCCCCCCNC(=O)[C@H](CO)n3cc(CCCSC)nn3)CC2)n1,1.57,.,-19.1,-57.4,.,1.19,.
COc1ccccc1NS(=O)(=O)c1cccc(NC(=O)Nc2ccc(Cl)cc2)c1,2.13*,2.8,-4.0,-113.0,1,1.04,-92.2
Cc1ccccc1NC(=S)NCCC(c1ccccc1)c1ccccc1,3.69*,-10.0,-1.0,-269.0,1.1,1.01,-96.0
SMILES,mIAP activ,bIAP inh,hIAP inh,mIAP block,bIAP act,hIAP act,mIAP inh conf
NS(=O)(=O)c1cccc(C(=O)NC2CCSc3ccccc32)c1 (stereo unspecified),1.21,.,4.9,-21.2,.,0.951,.
O=C(NCc1csc2ccccc12)Nc1cc(Cl)cc(Cl)c1,3.71*,.,4.0,-270.8,.,0.96,-144.6
C=CCn1c(=O)c2c(nc(-n3nc(C)cc3C)n2C)n(C)c1=O,1.03,.,-16.0,-2.9,.,1.16,.
C#CCOCCOCCOCCNc1nc(N2CCOCC2)nc(N2CCN(C(=O)CCCCCCCCCCNC(=O)[C@H]([C@@H](C)CC)n3cc(CCCCN=C(N)N)nn3)CC2)n1,2.54*,.,-7.9,-154.0,.,1.08,-136.7
O=C(Nc1cccc(Cl)c1)NC1CC2CCC(C1)N2Cc1ccco1 (stereo unspecified),1.15,-2.2,-15.3,-14.8,1,1.15,.
CCOc1ccccc1N1CCN(S(=O)(=O)c2ccc3c4c(cccc24)C(=O)N3)CC1,0.407,6.3,-10.3,59.3*,0.9,1.1,55.8*
O=C(Nc1ccc2c(c1)N(Cc1ccccc1)C(=O)c1ccccc1S2)NC1CC1,2.74*,-48.7,6.6,-174.4,1.5,0.934,-144.9
C[C@@H]1O[C@@H](O[C@H]2[C@H](O)[C@@H](O)[C@H](Oc3c(-c4ccc(O)c(O)c4)oc4cc(O)cc(O)c4c3=O)O[C@@H]2CO)[C@H](O)[C@H](O)[C@H]1O,0.423,.,21.5,57.7*,.,0.785,48.0*
c1coc(CNc2nc(-c3cccs3)cs2)c1,0.549,2.4,0.1,45.1*,1,0.999,48.8*
Cc1ccc2[nH]c(=O)c(C(c3nnnn3CC3CCCO3)N3CCCc4ccccc43)cc2c1 (stereo unspecified),0.503,9.7,-3.8,49.7*,0.9,1.04,60.2*
C#CCOCCOCCOCCNc1nc(N2CCN(C(=O)CCCCCCCCCCNC(=O)Cn3cc(CCCCCN)nn3)CC2)nc(N2CCN(C(=O)CCCCCCCCCCNC(=O)[C@@H]([C@H](C)O)n3cc(C)nn3)CC2)n1,1.35,.,1.5,-34.6,.,0.985,.
CCOc1ccc(NC(=O)CN(C)C(=O)c2ccc3nc(CC)c(CC)nc3c2)cc1OCC,0.896,.,-4.7,10.4,.,1.05,.
O=C1C2C3C=CC(C3)C2C(=O)N1c1n[nH]c(-c2ccccc2)n1 (stereo unspecified),1,46.8,5.3,0.0,0.5,0.947,.
COC(=O)c1ccc(NS(=O)(=O)c2ccc3[nH]c(=O)oc3c2)cc1,0.302,.,-11.2,69.8*,.,1.11,74.3*
CN(C(=O)C1CCCC1)C1CCS(=O)(=O)C1 (stereo unspecified),0.997,.,-1.6,0.3,.,1.02,.
Cc1cc(C)cc(NC(=O)C2CCN(S(=O)(=O)c3ccc4c(c3)NC(=O)C(C)S4)CC2)c1 (stereo unspecified),2.45*,.,-43.5,-145.1,.,1.44,-96.0
Nc1c(C(=O)N/N=C/c2cccnc2)oc2nc(-c3ccco3)cc(-c3ccco3)c12,0.51,.,11.1,49.0*,.,0.889,41.2*
C#CCOCCOCCOCCNc1nc(N2CCN(C(=O)CCCCCCCCCCNC(=O)[C@@H](CCSC)n3cc(CCO)nn3)CC2)nc(N2CCN(C(=O)CCCCCCCCCCNC(=O)[C@H](CCCN=C(N)N)n3cc(C[C@@H](C)CC)nn3)CC2)n1,7.73*,.,-58.4,i,.,1.58,i
COc1cccc(NC(=O)C2CCN(Cc3cnn(-c4ccccc4)c3-n3cccc3)CC2)c1,2.8*,-298.7,-0.2,-180.0,4*,1,-100.8
CC(C)c1ccc(NC(=O)NC(C)c2ccc3c(c2)OCO3)cc1 (stereo unspecified),4.52*,.,-15.5,-352.2,.,1.16,-231.2
C/C(=N\NC(=O)c1cc(O)cc(O)c1)c1ccc(NC(=O)Cc2ccccc2)cc1,0.495,.,-3.0,50.5*,.,1.03,56.8*
COc1ccc(CCNC(=O)c2cc(-c3cc(Cl)cc(Cl)c3)oc2C)cc1,4*,-3.2,-0.2,-299.5,1,1,-107.2
